From ChEMBL document CHEMBL6083196, “Synthesis and cytotoxic activity of madecassic acid-silybin conjugate compounds in liver cancer cells” (2024)

Key:
HepG2 [1] = assay: Induction of apoptosis in human HepG2 cells assessed as necrotic cells at GI50 incubated for 24 hrs by Annexin V-FITC/PI staining based flow cytometry (reference value: 5.34 %); type: functional
HepG2 [2] = assay: Induction of cell cycle arrest in human HepG2 cells assessed as accumulation at G2/M phase at IC50 incubated for 24 hrs by PI staining based flow cytometry (reference value: 27.69 %); type: functional
HepG2 [3] = assay: Induction of apoptosis in human HepG2 cells assessed as early apoptotic cells at 3 times GI50 incubated for 24 hrs by Annexin V-FITC/PI staining based flow cytometry (reference value: 2.98 %); type: functional
HepG2 [4] = assay: Induction of apoptosis in human HepG2 cells assessed as fold change in caspase-3 level at 3 times GI50 incubated for 1 hr by colorimetric assay relative to control; type: functional
How it was run: (§1)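 Lysates taken from HepG2 cells 1, 6 or 24 h after treatment at 0.3×, 1× or 3× GI50. Lysis on ice for 10 min, then 10 000 × g spin; protein measured by Bradford. 80 μg protein incubated with DTT and DEVD-pNA substrate for 1 h at 37 °C, in triplicate; absorbance read at 405 nm. Result expressed as fold change versus untreated cells. Camptothecin 0.5 μM as control; mean and SE reported.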

HepG2 [5] = assay: Induction of apoptosis in human HepG2 cells assessed as viable cells at GI50 incubated for 24 hrs by Annexin V-FITC/PI staining based flow cytometry (reference value: 88.62 %); type: functional
HepG2 [6] = assay: Induction of cell cycle arrest in human HepG2 cells assessed as accumulation at S phase at 3 times IC50 incubated for 24 hrs by PI staining based flow cytometry (reference value: 46.83 %); type: functional
HepG2 [7] = assay: Induction of apoptosis in human HepG2 cells assessed as fold change in caspase-3 level at GI50 incubated for 6 hrs by colorimetric assay relative to control; type: functional; how it was run: as §1
HepG2 [8] = assay: Induction of apoptosis in human HepG2 cells assessed as late apoptotic cells at GI50 incubated for 24 hrs by Annexin V-FITC/PI staining based flow cytometry (reference value: 3.06 %); type: functional
HepG2 [9] = assay: Induction of apoptosis in human HepG2 cells assessed as necrotic cells at 3 times GI50 incubated for 24 hrs by Annexin V-FITC/PI staining based flow cytometry (reference value: 5.34 %); type: functional
HepG2 [10] = assay: Induction of apoptosis in human HepG2 cells assessed as fold change in caspase-3 level at GI50 incubated for 24 hrs by colorimetric assay relative to control; type: functional; how it was run: as §1
HepG2 [11] = assay: Induction of apoptosis in human HepG2 cells assessed as fold change in caspase-3 level at 3 times GI50 incubated for 24 hrs by colorimetric assay relative to control; type: functional; how it was run: as §1
HepG2 [12] = assay: Induction of apoptosis in human HepG2 cells assessed as late apoptotic cells at 3 times GI50 incubated for 24 hrs by Annexin V-FITC/PI staining based flow cytometry (reference value: 3.06 %); type: functional
HepG2 [13] = assay: Induction of cell cycle arrest in human HepG2 cells assessed as accumulation at G0/G1 phase at 3 times IC50 incubated for 24 hrs by PI staining based flow cytometry (reference value: 24.63 %); type: functional
HepG2 [14] = assay: Induction of cell cycle arrest in human HepG2 cells assessed as accumulation at G0/G1 phase at IC50 incubated for 24 hrs by PI staining based flow cytometry (reference value: 24.63 %); type: functional
HepG2 [15] = assay: Induction of apoptosis in human HepG2 cells assessed as fold change in caspase-3 level at 0.3 times GI50 incubated for 1 hr by colorimetric assay relative to control; type: functional; how it was run: as §1
[16] = Cytotoxicity against human Huh-7R cells incubated for 96 hrs by MTT assay; type: functional
How it was run: (§2)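 Cells grown in DMEM with 10% FBS and 1% antibiotic at 37 °C, 5% CO2. Trypsinised, seeded at 3 × 10^4 cells per mL, treated over an eight-point titration for 96 h. MTT (0.5 mg mL−1) added for 4 h at 37 °C, formazan dissolved in DMSO, absorbance read at 570 nm. GI50 is the concentration halving the MTT signal versus untreated control. Ellipticine served as reference; n ≥ 3 repeats.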

HepG2 [17] = assay: Induction of apoptosis in human HepG2 cells assessed as viable cells at 3 times GI50 incubated for 24 hrs by Annexin V-FITC/PI staining based flow cytometry (reference value: 88.62 %); type: functional
Huh-7 = assay: Cytotoxicity against human Huh-7 cells incubated for 96 hrs by MTT assay; type: functional; how it was run: as §2
Hep 3B2 = assay: Cytotoxicity against human Hep3B cells incubated for 96 hrs by MTT assay; type: functional; how it was run: as §2
HepG2 [18] = assay: Cytotoxicity against human HepG2 cells incubated for 96 hrs by MTT assay; type: functional; how it was run: as §2
HepG2 [19] = assay: Induction of apoptosis in human HepG2 cells assessed as fold change in caspase-3 level at 0.3 times GI50 incubated for 6 hrs by colorimetric assay relative to control; type: functional; how it was run: as §1
HepG2 [20] = assay: Induction of apoptosis in human HepG2 cells assessed as fold change in caspase-3 level at GI50 incubated for 1 hr by colorimetric assay relative to control; type: functional; how it was run: as §1
HepG2 [21] = assay: Induction of apoptosis in human HepG2 cells assessed as fold change in caspase-3 level at 3 times GI50 incubated for 6 hrs by colorimetric assay relative to control; type: functional; how it was run: as §1
HepG2 [22] = assay: Induction of apoptosis in human HepG2 cells assessed as early apoptotic cells at GI50 incubated for 24 hrs by Annexin V-FITC/PI staining based flow cytometry (reference value: 2.98 %); type: functional
HepG2 [23] = assay: Induction of apoptosis in human HepG2 cells assessed as fold change in caspase-3 level at 0.3 times GI50 incubated for 24 hrs by colorimetric assay relative to control; type: functional; how it was run: as §1
HepG2 [24] = assay: Induction of cell cycle arrest in human HepG2 cells assessed as accumulation at G2/M phase at 3 times IC50 incubated for 24 hrs by PI staining based flow cytometry (reference value: 27.69 %); type: functional
HepG2 [25] = assay: Induction of cell cycle arrest in human HepG2 cells assessed as accumulation at S phase at IC50 incubated for 24 hrs by PI staining based flow cytometry (reference value: 46.83 %); type: functional
HepG2 [26] = assay: Induction of apoptosis in human HepG2 cells assessed as fold change in caspase-3 level at 0.5 uM incubated for 24 hrs by colorimetric assay relative to control
HepG2 [27] = assay: Induction of apoptosis in human HepG2 cells assessed as necrotic cells incubated for 24 hrs by Annexin V-FITC/PI staining based flow cytometry (reference value: 5.34 %); type: functional
HepG2 [28] = assay: Induction of apoptosis in human HepG2 cells assessed as fold change in caspase-3 level at 0.5 uM incubated for 1 hr by colorimetric assay relative to control
HepG2 [29] = assay: Induction of apoptosis in human HepG2 cells assessed as late apoptotic cells incubated for 24 hrs by Annexin V-FITC/PI staining based flow cytometry (reference value: 3.06 %); type: functional
HepG2 [30] = assay: Induction of apoptosis in human HepG2 cells assessed as viable cells incubated for 24 hrs by Annexin V-FITC/PI staining based flow cytometry (reference value: 88.62 %); type: functional
HepG2 [31] = assay: Induction of apoptosis in human HepG2 cells assessed as early apoptotic cells incubated for 24 hrs by Annexin V-FITC/PI staining based flow cytometry (reference value: 2.98 %); type: functional
HepG2 [32] = assay: Induction of apoptosis in human HepG2 cells assessed as fold change in caspase-3 level at 0.5 uM incubated for 6 hrs by colorimetric assay relative to control

Structure (SMILES): C[C@H]1[C@H](C)CC[C@]2(C(=O)O)CC[C@]3(C)C(=CC[C@@H]4[C@@]5(C)C[C@@H](O)[C@H](O)[C@@](C)(CO)[C@@H]5[C@H](O)C[C@]43C)[C@H]12 [MADECASSIC ACID]
- Activity (HepG2 [1]): 6.23%
- Activity (HepG2 [2]): 21.51%
- Activity (HepG2 [3]): 13.37%
- fold change (FC) (HepG2 [4]): 0.97
- Activity (HepG2 [5]): 80.48%
- Activity (HepG2 [6]): 24.25%
- fold change (FC) (HepG2 [7]): 1.16
- Activity (HepG2 [8]): 4.29%
- Activity (HepG2 [9]): 8.44%
- fold change (FC) (HepG2 [10]): 0.68
- fold change (FC) (HepG2 [11]): 0.54
- Activity (HepG2 [12]): 6.16%
- Activity (HepG2 [13]): 54.22%
- Activity (HepG2 [14]): 19.29%
- fold change (FC) (HepG2 [15]): 0.74
- GI50 [16]: 215 µM
- Activity (HepG2 [17]): 72.03%
- GI50 (Huh-7): 198 µM
- GI50 (Hep 3B2): 178 µM
- GI50 (HepG2 [18]): 161 µM
- fold change (FC) (HepG2 [19]): 0.81
- fold change (FC) (HepG2 [20]): 0.94
- fold change (FC) (HepG2 [21]): 1.71
- Activity (HepG2 [22]): 9%
- fold change (FC) (HepG2 [23]): 0.99
- Activity (HepG2 [24]): 20.71%
- Activity (HepG2 [25]): 58.52%

Structure (SMILES): CC[C@@]1(O)C(=O)OCc2c1cc1n(c2=O)Cc2cc3ccccc3nc2-1 [CAMPTOTHECIN]
- fold change (FC) (HepG2 [26]): 2.19
- Activity (HepG2 [27]): 3.85%
- fold change (FC) (HepG2 [28]): 1.94
- Activity (HepG2 [29]): 2.3%
- Activity (HepG2 [30]): 79.08%
- Activity (HepG2 [31]): 14.78%
- fold change (FC) (HepG2 [32]): 2.21

Structure (SMILES): CC(=O)OC[C@@]1(C)[C@@H]2[C@H](O)C[C@]3(C)[C@H](CC=C4[C@@H]5[C@@H](C)[C@H](C)CC[C@]5(C(=O)O)CC[C@]43C)[C@@]2(C)C[C@@H](OC(C)=O)[C@@H]1OC(C)=O
- GI50 (HepG2 [18]): 44.1 µM

Structure (SMILES): COc1cc([C@H]2Oc3cc([C@H]4Oc5cc(O)cc(O)c5C(=O)[C@@H]4OC(=O)CCNC(=O)[C@]45CC[C@@H](C)[C@H](C)[C@H]4C4=CC[C@@H]6[C@@]7(C)C[C@@H](OC(C)=O)[C@H](OC(C)=O)[C@@](C)(COC(C)=O)C7=CC[C@@]6(C)[C@]4(C)CC5)ccc3O[C@@H]2CO)ccc1O
- GI50 (HepG2 [18]): 344 µM

Structure (SMILES): COc1cc([C@H]2Oc3cc([C@H]4Oc5cc(O)cc(O)c5C(=O)[C@@H]4OC(=O)CNC(=O)[C@]45CC[C@@H](C)[C@H](C)[C@H]4C4=CC[C@@H]6[C@@]7(C)C[C@@H](OC(C)=O)[C@H](OC(C)=O)[C@@](C)(COC(C)=O)[C@@H]7[C@H](O)C[C@@]6(C)[C@]4(C)CC5)ccc3O[C@@H]2CO)ccc1O
- Activity (HepG2 [1]): 13.32%
- Activity (HepG2 [2]): 9.78%
- Activity (HepG2 [3]): 1.28%
- fold change (FC) (HepG2 [4]): 1.69
- Activity (HepG2 [5]): 71.11%
- Activity (HepG2 [6]): 60.41%
- fold change (FC) (HepG2 [7]): 1.09
- Activity (HepG2 [8]): 4.92%
- Activity (HepG2 [9]): 13.81%
- fold change (FC) (HepG2 [10]): 1.86
- fold change (FC) (HepG2 [11]): 1.37
- Activity (HepG2 [12]): 0.91%
- Activity (HepG2 [13]): 27.07%
- Activity (HepG2 [14]): 26.72%
- fold change (FC) (HepG2 [15]): 0.59
- GI50 [16]: 14.2 µM
- Activity (HepG2 [17]): 84%
- GI50 (Huh-7): 13.8 µM
- GI50 (Hep 3B2): 9.61 µM
- GI50 (HepG2 [18]): 32.5 µM
- fold change (FC) (HepG2 [19]): 0.76
- fold change (FC) (HepG2 [20]): 0.76
- fold change (FC) (HepG2 [21]): 1.27
- Activity (HepG2 [22]): 10.65%
- fold change (FC) (HepG2 [23]): 1.62
- Activity (HepG2 [24]): 11.8%
- Activity (HepG2 [25]): 61.09%

Structure (SMILES): COc1cc([C@H]2Oc3cc([C@H]4Oc5cc(OC(C)=O)cc(OC(C)=O)c5C(=O)[C@@H]4OC(=O)CNC(=O)[C@]45CC[C@@H](C)[C@H](C)[C@H]4C4=CC[C@@H]6[C@@]7(C)C[C@@H](OC(C)=O)[C@H](OC(C)=O)[C@@](C)(COC(C)=O)[C@@H]7[C@H](O)C[C@@]6(C)[C@]4(C)CC5)ccc3O[C@@H]2COC(C)=O)ccc1OC(C)=O
- GI50 (HepG2 [18]): 122 µM

Structure (SMILES): COc1cc([C@H]2Oc3cc([C@H]4Oc5cc(O)cc(O)c5C(=O)[C@@H]4OC(=O)CNC(=O)[C@]45CC[C@@H](C)[C@H](C)[C@H]4C4=CC[C@@H]6[C@@]7(C)C[C@@H](OC(C)=O)[C@H](OC(C)=O)[C@@](C)(COC(C)=O)C7=CC[C@@]6(C)[C@]4(C)CC5)ccc3O[C@@H]2CO)ccc1O
- GI50 (HepG2 [18]): 174 µM

Structure (SMILES): COc1cc([C@H]2Oc3cc([C@H]4Oc5cc(O)cc(O)c5C(=O)[C@@H]4O)ccc3O[C@@H]2CO)ccc1O [SILYBIN A]
- GI50 (HepG2 [18]): 285 µM

Structure (SMILES): COc1cc([C@H]2Oc3cc([C@H]4Oc5cc(OC(C)=O)cc(OC(C)=O)c5C(=O)[C@@H]4OC(=O)CNC(=O)[C@]45CC[C@@H](C)[C@H](C)[C@H]4C4=CC[C@@H]6[C@@]7(C)C[C@@H](OC(C)=O)[C@H](OC(C)=O)[C@@](C)(COC(C)=O)C7=CC[C@@]6(C)[C@]4(C)CC5)ccc3O[C@@H]2COC(C)=O)ccc1OC(C)=O
- GI50 (HepG2 [18]): 243 µM
